The results in this text go back to ChEMBL document CHEMBL4513216, “Probing the Open Global Health Chemical Diversity Library for Multistage-Active Starting Points for Next-Generation Antimalarials” (ACS Infect Dis, 2020).

This data set in a line: Toxicity liver stage against HepG2, at 10uM. The data set is classed as cell-based. More on the design: test concentration 10 uM, cell line HepG2-A16-CD81EGFP. As to conditions: human, HepG2-A16-CD81EGFP cells; read-out: INHIBITION
A digest of the protocol:
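Uninfected HepG2-A16-CD81EGFP cells, 3 × 10^3 per well, 1536-well, plated on prespotted compound at 10 μM final, parasite-free screening media added to match infected plates; puromycin 10 μM positive, DMSO 0.5% negative; run in parallel with 48 h PbLuc assay at 37 °C, 5% CO2; viability by CellTiter-Glo luminescence, normalized to controls.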
In the case of `Cc1nnc([C@H]2C[C@H]3OCC[C@H]3N(S(=O)(=O)C3CC3)C2)o1`, the cytotoxicity at 10 µM is -4.11%.
For the compound `CN(C)c1cc(CNC(=O)c2n[nH]c(=O)c3ccccc23)ccn1`, the cytotoxicity at 10 µM was -3.79%.
Consider `COCC1CN(Cc2ccc(OC)cc2)S(=O)(=O)c2cnccc2O1` (configuration not stated), for which the cytotoxicity at 10 µM is -1.78%.
On to `NC(=O)c1cc2c(nc1CCOCc1ccccc1)CCC2`, for which the cytotoxicity at 10 µM stood at 2.99%.
For the compound `CNC(=O)N1CC[C@@H]2CN(Cc3cccc(OC)c3)S(=O)(=O)[C@@H]2CC1`, the cytotoxicity at 10 µM is -108%.
Turning to `CNC(=O)CS(=O)(=O)C1CCN(S(=O)(=O)c2cccc(C(C)=O)c2)CC1`, the cytotoxicity at 10 µM came out at 5.85%.
Regarding `CN(CCN1CCOCC1)C(=O)C1(c2ccc(F)cc2F)CCC1`, the cytotoxicity at 10 µM is -6.68%.
Turning to `COCCCC1(CO)CCCN(Cc2nccs2)C1` (configuration not stated), the cytotoxicity at 10 µM stood at 2.43%.
In the case of `Cc1nc(-c2ccccc2)ccc1C(=O)N1CCN(CCO)CC1`, the cytotoxicity at 10 µM is -53.9%.
`Cc1nc(C)c(CN2CCOC[C@H](Oc3ccccc3)C2)s1`: the cytotoxicity at 10 µM was 7.53%.
Turning to `Cc1oncc1C(=O)N1CC[C@H]2[C@H]1CCN2Cc1ccccn1`, the cytotoxicity at 10 µM was determined as 6.15%.
For the compound `CCOC(=O)CN1C(=O)CN(S(C)(=O)=O)CCC(OC)c2ccccc21` (configuration not stated), the cytotoxicity at 10 µM was 1.5%.
Consider `Cc1noc([C@@]23CCO[C@@H]2CCN(C(=O)C2CCOCC2)C3)n1`, for which the cytotoxicity at 10 µM came out at 1.68%.
Take `COCCNC(=O)CN1CCN(c2nc3cc(C)ccc3o2)CC1`: the cytotoxicity at 10 µM stood at 5.75%.
Turning to `Cc1nc(CCNc2ccc(-c3nc(C)c(C)c(=O)[nH]3)cn2)cs1`, the cytotoxicity at 10 µM is 2.07%.
Take `CCn1cc(CNCC(c2ccc(Cl)cc2)n2cccn2)cn1` (configuration not stated): the cytotoxicity at 10 µM was found to be 6.67%.
With `CCc1nc(NS(=O)(=O)c2ccc(C)cc2Cl)no1`, the cytotoxicity at 10 µM is -1.51%.
With `Cc1cc(C)n(C2CN(CC(=O)NCC(C)(C)N3CCOCC3)C2)n1` the figure was -3.42%.
As to `CCn1nc2c(cc1=O)CN(CC(=O)Nc1nncs1)CC2`, the cytotoxicity at 10 µM was -0.284%.
`COc1cc(CNC(=O)NCCCF)cc(Br)c1OC`: the cytotoxicity at 10 µM came to 11.4%.
In the case of `CCn1ncc2c1C(COCC1CC1)N(Cc1nccs1)CC2` (configuration not stated) it was 10.6%; in that of `CCc1ccc(NC(=O)c2n[nH]c(-n3cnnc3)n2)cc1`, 4.68%; in that of `CC(O)CN1CCC(CNCc2ccccc2C(F)(F)F)CC1` (configuration not stated), -9.27%.
As for `COc1ccc(C(=O)N2CCN(C(=O)CCCc3cn[nH]c3)CC2)cc1`, the cytotoxicity at 10 µM is -5.63%.
As to `Cc1ccnc(NC(=O)c2cc(C)oc2C)c1`, the cytotoxicity at 10 µM is -4.57%.
`O=C(NC1CCC(O)CC1)c1ccc2nc(-c3ccccc3)cn2c1` (configuration not stated): the cytotoxicity at 10 µM turned out to be 8.99%.
`COc1ccc(C(=O)N(C)Cc2ncc(C)c(OC)c2C)c(OC)c1`: the cytotoxicity at 10 µM was -4.28%.
Take `Cc1ccc(CN(Cc2nc3c(cnn3C)c(=O)[nH]2)C(C)C)s1`: the cytotoxicity at 10 µM was -5.48%.
`NC(=O)CN1CCCCC1c1nc(N)ncc1-c1cccc(F)c1` (configuration not stated): the cytotoxicity at 10 µM is -13.5%.
For the compound `Cn1cc(CN2CCCn3cnc(COCc4ccco4)c3C2)cn1`, the cytotoxicity at 10 µM came to 7.61%.
For `COCC(=O)N1CCCC1c1cc(N2CCN(C(C)=O)CC2)cc(C)n1` (configuration not stated), the cytotoxicity at 10 µM is -9.41%.
In the case of `CCOc1cccc(C(C)NC(=O)N2CCC3(CC2)OCCO3)c1` (configuration not stated), the cytotoxicity at 10 µM was 0.322%.
With `COc1nccc(N2CC[C@H](N3CCOCC3)[C@H](CCCO)C2)c1C#N`, the cytotoxicity at 10 µM is -148%.
On to `CC(C)C(NC(=O)Cn1nc2c(cc1=O)CCCC2)C(=O)O` (configuration not stated), for which the cytotoxicity at 10 µM came out at 7.63%.
As for `CC(=O)c1cc(CC(=O)NCc2c(F)cccc2F)cs1`, the cytotoxicity at 10 µM is -8.51%.
As for `Cc1nnc2n1CCN(C(=O)c1ccnc(N(C)C)c1)C2`, the cytotoxicity at 10 µM was -16.2%.
With `COc1ccccc1OCC(=O)n1nc(C)c(C)c1C`, the cytotoxicity at 10 µM is -5.01%.
Take `Cc1nc(N2CCOCC2)nc(C)c1NC(=O)Cc1ccc(Cl)cc1`: the cytotoxicity at 10 µM is -4%.
For the compound `CN(C)c1cc(CNC(=O)c2cccc(F)c2)ccn1`, the cytotoxicity at 10 µM is -13.5%.
In the case of `CC(C)OCc1ccc(CNc2cncc(-n3cccn3)n2)cc1`, the cytotoxicity at 10 µM came out at 43.8%.
Regarding `Cc1ncsc1CNCC(C)c1nc2ccccc2o1` (configuration not stated), the cytotoxicity at 10 µM stood at 4.17%.
With `CSC(C)(C)CNC(=O)NC1CCN(C)CC1`, the cytotoxicity at 10 µM is 18.9%.
For `N#Cc1ccc(F)c(CN2CCCCC2Cn2cccn2)c1` (configuration not stated), the cytotoxicity at 10 µM is -0.674%.
Regarding `COc1ccccc1OCCN(C)c1cc(C)nc(N)n1`, the cytotoxicity at 10 µM came out at 10.4%.
For the compound `Fc1ccccc1-c1noc2c1CN(CC1CC1)CC2`, the cytotoxicity at 10 µM was -15.4%.
Turning to `CCS(=O)(=O)N1CCC2(CCN(CC(=O)N(C)C)C2=O)CC1`, the cytotoxicity at 10 µM is 5.68%.
Regarding `CC(Oc1ccccc1)C(=O)N1CCCN(Cc2nccn2C)CC1` (configuration not stated), the cytotoxicity at 10 µM came to 0.471%.
Consider `CCc1noc(CNc2cc3c(cc2Cl)OCCCO3)n1`, for which the cytotoxicity at 10 µM was -1.98%.
`Cc1cc(NC(=O)CN2CCn3c(nnc3C3CC3)C2)n(C)n1`: the cytotoxicity at 10 µM was -14%.
Turning to `CCOC[C@@H]1CC[C@H]2[C@H](CCN2C(=O)c2cnccn2)O1`, the cytotoxicity at 10 µM was -10.6%.
In the case of `CN1CCOC(CNCc2cccc(OC(F)(F)F)c2)C1` (configuration not stated), the cytotoxicity at 10 µM is -12%.
With `COc1ccc(CN(C)C(=O)NC(C)c2nncn2C)cc1F` (configuration not stated) the figure was -2.85%.
`Cc1cc(Br)cnc1N(C)CC1CCOC1` (configuration not stated): the cytotoxicity at 10 µM turned out to be 4.99%.
In the case of `Cn1cc(Cl)c(CN(Cc2ccsc2)CC2CCCO2)n1` (configuration not stated), the cytotoxicity at 10 µM is -3.84%.
In the case of `COC(=O)C(C)(C)NC(=O)C1CC(=O)N(C)C1` (configuration not stated), the cytotoxicity at 10 µM was -8.92%.
For the compound `Cc1cnc2c(C(=O)N3CCCC(OCc4ccccn4)C3)cnn2c1` (configuration not stated), the cytotoxicity at 10 µM was -5.2%.
In the case of `CC(C)(C)CC(NC(=O)c1nc(=O)[nH][nH]1)c1ccc(F)cc1` (configuration not stated) it was -2.42%; in that of `COC(=O)N1CCN(Cc2ccccc2C(C)(C)C#N)CC1`, -3.53%; in that of `COCCNCc1cc2ccc(C)c(C)c2[nH]c1=O`, 5.13%.
Regarding `CC(C)c1nnc2n1CCN(C(=O)c1cc3cc(F)ccc3[nH]1)C2`, the cytotoxicity at 10 µM stood at 3.98%.
With `O=C(O)CCc1nc2nccc(C(F)(F)F)n2n1` the figure was -1.36%; with `CNc1nc(CNC(=O)Nc2cccc(Cl)c2Cl)cs1`, -15.8%.
For `c1ncn(CC2CN(CCCOc3ccc4c(c3)OCO4)CCO2)n1` (configuration not stated), the cytotoxicity at 10 µM was -1.85%.
For the compound `CC(C)(C)CN1CCC(c2nnc(Cn3ccnc3)n2C2CC2)CC1`, the cytotoxicity at 10 µM was -5.02%.
For the compound `COCc1c(Cl)cccc1NC(=O)CNC(=O)C(C)(C)C`, the cytotoxicity at 10 µM was -5.73%.
For the compound `CC(C)(O)CCc1cccc(C(=O)NCC2COCCO2)c1` (configuration not stated), the cytotoxicity at 10 µM is -6.38%.
For the compound `CCc1ccc(CCNc2ncnc3c2CCN(C(=O)C2CC2)C3)cc1`, the cytotoxicity at 10 µM is 36.9%.
`Cc1ccc(O)c(C(=O)NCCS(=O)(=O)Cc2ccccc2)c1`: the cytotoxicity at 10 µM came to 4.57%.
Take `CC(NCCCN1CCCC1=O)c1cc(Br)ccc1O` (configuration not stated): the cytotoxicity at 10 µM was -1.41%.
With `Cc1ccc(OCC(=O)N(C)Cc2ccc(F)cc2)cn1` the figure was 7.88%.
In the case of `CCC(=O)N1CCC2(C=C(C(=O)N3CCCC3)c3ccccc32)CC1` it was -92.8%; in that of `COCC(C)NC(=O)CN1CCC(C)CC1` (configuration not stated), -9.32%.
In the case of `Cc1noc([C@@H]2C[C@H]3OCC[C@H]3N(CC3CCCC3)C2)n1` it was -77.5%.
Consider `CC1(C)CCC(C(=O)O)c2ccccc21` (configuration not stated), for which the cytotoxicity at 10 µM was -1.92%.
As for `COCCN1C[C@@H]2CN(Cc3ccoc3)CCC[C@]2(C(=O)O)C1`, the cytotoxicity at 10 µM was -139%.
As to `CC(C)CCC(=O)Nc1ccc2oc(=O)n(CCN(C)C)c2c1`, the cytotoxicity at 10 µM is -9.15%.
Regarding `O=C(Cn1ccc(-c2ccccc2)n1)N1CCN(C(=O)C2CC2)CC1`, the cytotoxicity at 10 µM was -6.58%.
With `Cc1nnc(CN2C[C@@H]3CC[C@H]2CN(C2Cc4ccccc4C2)C3)o1` the figure was -1.06%.
In the case of `CN1CCN(Cc2cccc(NCc3ncc[nH]3)c2)CC1` it was -6.44%; in that of `O=C(Nc1nccs1)NC1CCN(Cc2ccccn2)CC1`, -5.72%.
With `COCCN1C2(CCN(Cc3nccs3)C2)c2ccccc2S1(=O)=O` (configuration not stated) the figure was -65.7%; with `Cn1cc(NC(=O)Cn2c(CS(C)(=O)=O)nc3ccccc32)cn1`, 1.31%; with `CC(C)(C)NC(=O)c1ccccc1NC(=O)c1ccncc1`, -10.3%.
Regarding `OC(CNCCc1nnc2ccccn12)c1ccc(F)c(F)c1` (configuration not stated), the cytotoxicity at 10 µM came out at 2.52%.
As to `COc1ccccc1N1CCN(C(=O)COc2c(C)occc2=O)CC1`, the cytotoxicity at 10 µM was -0.426%.
Turning to `CCn1ncc2c1CCCC2NCc1csc(COC)n1` (configuration not stated), the cytotoxicity at 10 µM was 1.17%.
In the case of `CC(C)CCC(=O)N(C)CC(=O)Nc1ccc(Br)cn1` it was -8.39%.
With `CS(=O)(=O)N[C@@H]1CCN(Cc2ccncc2)[C@H]1Cc1cccnc1` the figure was -79.7%; with `FC(F)(F)c1csc(N2CCN(Cc3ccccn3)CC2)n1`, 4.25%.
For the compound `CS(=O)(=O)c1ccc(NC(=O)NCCC2=CCCCC2)cc1`, the cytotoxicity at 10 µM was -0.529%.
Turning to `O=C(Cc1ccccc1Cl)N1CCN(CC(O)COCCO)CC1` (configuration not stated), the cytotoxicity at 10 µM was found to be 5.51%.
As for `O=C(NCCc1ccc2c(c1)OCO2)C1CCCN(Cc2ccco2)C1` (configuration not stated), the cytotoxicity at 10 µM came to 0.209%.
As to `Cc1cncc(NC(=O)c2ccc(CN3CC[C@H](O)C3)cc2)c1`, the cytotoxicity at 10 µM was 12.4%.
With `CN(C)c1ncc(-c2cccc(C(N)=O)c2)c(C2CNCCO2)n1` (configuration not stated), the cytotoxicity at 10 µM is -2.77%.
As for `CCOC1COC2(CCN(Cc3cccc(C#N)c3)CC2)C1` (configuration not stated), the cytotoxicity at 10 µM is -2.66%.
For `Cc1nn(C)c(=O)c2nn(-c3ccc(Cl)cc3)c(C)c12`, the cytotoxicity at 10 µM was -4.18%.
In the case of `COc1cccc(CNc2cc(C)nc(-c3ccncc3)n2)c1OC` it was 46.5%.
